Source: ChEMBL document CHEMBL4480458, “Synthesis and Anti-inflammatory Evaluation of ( R)-, ( S)-, and (±)-Sanjuanolide Isolated from Dalea frutescens” (J Nat Prod, 2019)
Activity calls are given as the source filed them. No cut-off for these calls is given here.

What was measured:
Format in all cases: functional, cell-based
RAW264.7 [1] = test: Antiinflammatory activity in mouse RAW264.7 cells assessed as inhibition of LPS-induced IL-6 production pretreated for 30 mins followed by LPS-stimulation and measured after 24 hrs by ELISA
Method in brief: (§1)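 RAW 264.7 cells were seeded at 400 000 per well in DMEM and held for 24 h at 37 °C, 5% CO2. They were pretreated 30 min with vehicle or compound at 1, 2.5, 5 or 10 μM, then stimulated with LPS at 0.5 μg/mL for 24 h. Supernatant cytokine was measured by ELISA. IC50 was taken from the concentration series, and significance was tested against LPS vehicle.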

RAW264.7 [2] = test: Antiinflammatory activity in mouse RAW264.7 cells assessed as inhibition of LPS-induced TNFalpha production pretreated for 30 mins followed by LPS-stimulation and measured after 24 hrs by ELISA; method in brief: as §1
RAW264.7 [3] = test: Antiinflammatory activity in mouse RAW264.7 cells assessed as inhibition of LPS-induced TNFalpha mRNA expression pretreated for 30 mins followed by LPS-stimulation and measured after 24 hrs by trizol reagent based qRT-PCR analysis
Method in brief: (§2)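 RAW 264.7 macrophages were grown in DMEM with 10% FBS and penicillin/streptomycin at 37 °C, 5% CO2. Cells were plated at 7.0 × 10^5/plate and incubated overnight, then pretreated 30 min with compound at 2.5 or 10 μM before LPS at 1.0 μg/mL for 24 h. Total RNA was extracted and qPCR was run, with each gene normalized to β-actin. Values are % of LPS control, mean ± SEM of three independent experiments, Student's t test.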

RAW264.7 [4] = test: Antiinflammatory activity in mouse RAW264.7 cells assessed as inhibition of LPS-induced IL-6 mRNA expression pretreated for 30 mins followed by LPS-stimulation and measured after 24 hrs by trizol reagent based qRT-PCR analysis; method in brief: as §2
RAW264.7 [5] = test: Antiinflammatory activity in mouse RAW264.7 cells assessed as inhibition of LPS-induced IL1beta mRNA expression pretreated for 30 mins followed by LPS-stimulation and measured after 24 hrs by trizol reagent based qRT-PCR analysis; method in brief: as §2
RAW264.7 [6] = test: Antiinflammatory activity in mouse RAW264.7 cells assessed as inhibition of LPS-induced ICAM1 mRNA expression pretreated for 30 mins followed by LPS-stimulation and measured after 24 hrs by trizol reagent based qRT-PCR analysis; method in brief: as §2
RAW264.7 [7] = test: Antiinflammatory activity in mouse RAW264.7 cells assessed as inhibition of LPS-induced […] mRNA expression pretreated for 30 mins followed by LPS-stimulation and measured after 24 hrs by trizol reagent based qRT-PCR analysis; method in brief: as §2
RAW264.7 [8] = test: Antiinflammatory activity in mouse RAW264.7 cells assessed as inhibition of LPS-induced COX2 mRNA expression pretreated for 30 mins followed by LPS-stimulation and measured after 24 hrs by trizol reagent based qRT-PCR analysis; method in brief: as §2

SMILES	IC50 (RAW264.7 [1]) [nM]	IC50 (RAW264.7 [2]) [nM]	inhibition (RAW264.7 [3])	inhibition (RAW264.7 [4])	inhibition (RAW264.7 [5])	inhibition (RAW264.7 [6])	inhibition (RAW264.7 [7])	inhibition (RAW264.7 [8])	inhibition (RAW264.7 [1])	inhibition (RAW264.7 [2])
C=C(C)[C@H](O)Cc1c(O)ccc(C(=O)/C=C/c2ccccc2)c1O	1100	1200	Active	Active	Active	Active	Active	Active		
C=C(C)[C@@H](O)Cc1c(O)ccc(C(=O)/C=C/c2ccccc2)c1O									inactive	inactive
C=C(C)C(O)Cc1c(O)ccc(C(=O)/C=C/c2ccccc2)c1O (racemic)	1100	1600	Active	Active	Active	Active	Active	Active		
